Measured values of several laboratories.
Cell line: MDA-MB-231
Read-out: cell growth or viability

SMILES | method | time | IC50
COc1cccc2c1C(=O)c1c(O)c3c(c(O)c1C2=O)C[C@@](O)(C(=O)CO)C[C@@H]3O[C@H]1C[C@H](N)[C@H](O)[C@H](C)O1 | MTT | – | 4.27 µM
CC(=O)Nc1nc(C)c(-c2csc(Nc3ccccc3)n2)s1 | MTT | 48 h | 12.2 µM
FC(F)(F)c1cccc(Nc2ncnc3ccc(NCc4ccccc4)cc23)c1 | MTT | 24 h | 12.6 µM
CC(=O)CC(=O)[c-]1cccc1.[Fe+2].c1cc[cH-]c1 | MTT | 96 h | 47 µM
Fc1ccc(-c2nc3ccccc3n2Cc2ccccc2)cc1 | MTT | – | 34.6 µM
CC(=O)OC[C@H]1O[C@@H]([S-])[C@H](OC(C)=O)[C@@H](OC(C)=O)[C@@H]1OC(C)=O.CCP(CC)CC.[Au+] | resazurin | – | 1.58 µM
CCc1ccc(N2NC(=O)/C(=C/c3ccc(-c4ccc(S(=O)(=O)Nc5nccs5)cc4)o3)C2=O)cc1 | MTT | 48 h | 65.2 µM
COc1cc(OC)cc([C@H]2C[C@@H](C)OC(=O)c3cc4ccccn4c32)c1 (racemic) | resazurin | 72 h | 20.5 µM
FC(F)(F)c1cccc(Nc2ncnc3ccc(-c4ccsc4)cc23)c1 | MTT | 24 h | 2.96 µM
CCn1c(-c2nnc(NC(=O)c3cc4c([nH]c5ccccc54)c(-c4cc(OC)c(OC)c(OC)c4)n3)s2)cc2ccccc21 | MTT | 72 h | 8.66 µM
O=C1C[C@@H](c2ccc(O)cc2)Oc2cc(O)cc(O)c21 | MTT | 48 h | 2.98 µM
CCOc1ccc(-c2nc3ccc(C)cc3[nH]2)cc1 | MTT | 48 h | 13.2 µM
O=C(CCl)Nc1ccc2c(Nc3cccc(C(F)(F)F)c3)ncnc2c1 | MTT | 24 h | 6.88 µM
CC(C)C(=O)Nc1ccc([N+](=O)[O-])c(C(F)(F)F)c1 | CCK-8 | 48 h | > 50 µM
COc1nc(SC)nc(OC)c1C(=O)/C=C/[c-]1cccc1.[Fe+2].c1cc[cH-]c1 | MTT | 72 h | 9.3 µM
Clc1ccc(-c2nc3ccccc3[nH]2)c(Cl)c1 | MTT | 48 h | 52.2 µM
COc1cccc2c1C(=O)c1c(O)c3c(c(O)c1C2=O)C[C@@](O)(C(=O)CO)C[C@@H]3O[C@H]1C[C@H](N)[C@H](O)[C@H](C)O1 | SRB | – | 0.45 µM
Cc1ccc2nc(-c3c(F)cccc3Cl)[nH]c2c1 | MTT | 48 h | 34.4 µM
CCN1CCN(Cc2ccc(Nc3ncc(F)c(-c4cc(F)c5nc(C)n(C(C)C)c5c4)n3)nc2)CC1 | CCK-8 | – | 1.67 µM
CC(=O)O[C@H]1C(=O)[C@@]2(C)[C@H]([C@H](OC(=O)c3ccccc3)[C@]3(O)C[C@H](OC(=O)[C@H](O)[C@@H](NC(=O)c4ccccc4)c4ccccc4)C(C)=C1C3(C)C)[C@]1(OC(C)=O)CO[C@@H]1C[C@@H]2O | MTT | 48 h | 1.38 µM
COc1cccc([C@@H]2C[C@@H](C)OC(=O)c3cc4ccccn4c32)c1 (racemic) | resazurin | 72 h | 53 µM
Oc1ccccc1-c1nc2ccccc2[nH]1 | MTT | 48 h | 35.9 µM
CC(C)C[C@H](NC(=O)[C@H](Cc1ccccc1)NC(=O)c1cnccn1)B(O)O | ATP luminescence | – | 0.013 µM
